Screening data (PubChem)
DDE Tn6 FP inh = disrupts Tn6 cyclic peptide binding to fibrin D-Dimer-E complex. Fibrin DD(E) TRITC-Tn6 fluorescence polarization displacement. 370,000 compounds, 0.21% hits. inhibition, % at 8.3 µM. P02675;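 active means inhibition above a per-campaign cutoff: mean of compounds within control limits plus 3 SD, cut at about 15% in these data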
PKA-R2B activ = activates the human PKA-R2B holoenzyme complex; P22694+P31323; PKA-R2B holoenzyme dissociation, Cy5-IP20 fluorescence polarization; R2B truncated from residue 108, S112A mutant; 0% DMSO only, 100% 113 µM cGMP; activation, % at 11.4 µM; 340,000 compounds, 0.079% hits; AID 504700;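 active means activation above a cutoff set at the mean over all compounds plus 3 SD, cut at about 18% in these data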;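 further: higher means more holoenzyme dissociation and a rise in polarization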
Target sequence (P31323 whole entry, looked up, other chains not shown, the tested form may be a part): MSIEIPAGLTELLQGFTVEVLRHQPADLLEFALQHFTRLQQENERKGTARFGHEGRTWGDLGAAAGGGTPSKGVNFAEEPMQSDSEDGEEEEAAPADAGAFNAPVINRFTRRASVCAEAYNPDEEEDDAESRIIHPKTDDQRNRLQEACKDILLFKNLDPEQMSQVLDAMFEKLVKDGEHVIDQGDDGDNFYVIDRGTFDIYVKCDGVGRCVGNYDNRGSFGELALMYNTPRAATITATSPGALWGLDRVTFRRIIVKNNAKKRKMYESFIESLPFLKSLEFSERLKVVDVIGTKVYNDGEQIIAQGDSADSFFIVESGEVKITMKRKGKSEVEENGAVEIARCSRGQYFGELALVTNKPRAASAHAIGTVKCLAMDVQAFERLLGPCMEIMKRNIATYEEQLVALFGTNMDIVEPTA
Tn7 DDE FP = disrupts Tn7 cyclic peptide binding to fibrin D-Dimer-E complex. P02675. FP displacement of FITC-Tn7 peptide from fibrin DD(E); 0% = median of compound wells per plate. inhibition, % at 8.3 µM. 370,000 compounds, 0.13% hits. AID 720508;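 active means inhibition above the mean of compounds falling within the control limits plus 3 SD of them, cut at about 14% in these data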
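Also added: labelled Tn7 tracer, 0.1 µM; Assay system: human fibrin DD(E) protein; Amount: 2 µM fibrin DD(E); Schedule: 10 min compound pre-incubation, 3 h probe incubation at room temperature; Repeats: one replicate per compound; Read-out basis: percent inhibition; Measured by: fluorescence polarization of the labelled Tn7 tracer.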
PKA-R1A act = PKA-R1A complex activation. P00514+P68181. 340,000 compounds, 0.083% hits. activation, % at 11.4 µM. PKA-R1A dissociation, Cy5-IP20 fluorescence polarization; scaled: DMSO 0%, 113 µM cGMP 100%;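 active means percent activation above the mean of all tested compounds plus 3 SD, cut at about 19% in these data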;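 further: higher means more PKAc released from R1A so a rise in polarization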
Neddyl block = cullin neddylation inhibition | inhibition, % at 25 µM | TR-FRET cullin neddylation, biochemical | 360,000 compounds, 0.58% hits; in the data active means inhibition above about 36%
DDE Tn7 confirm = confirmation of inhibitors of Tn7 binding to human fibrin DD(E); 460 compounds, 5% hits; shares compounds with Tn7 DDE FP; inhibition, % at 8.3 µM; FP displacement of TRITC-Tn7 peptide from DD(E); 0% set at plate's compound-well median;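 active means inhibition above the campaign cutoff, the mean of compounds within control limits plus 3 SD, cut at about 14% in these data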;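 further: displacers lower polarization since freed probe rises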
DDE Tn7 FP ctr = counter-screen hit for Tn7 peptide-fibrin DD(E) binding disruption; shares compounds with Tn7 DDE FP; TRITC-Tn7 probe displacement, fluorescence polarization; AID 720633; inhibition, % at 8.3 µM; 460 compounds, 3% hits;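 active means inhibition above the cutoff, the mean of compounds lying between the control bounds plus 3 SD of those compounds, cut at about 17% in these data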
Numbers stand for hits; – = inactive; · = no result shown. A selection: hits, their analogues and other compounds. The true share with any hit is near 1%.

SMILES | DDE Tn6 FP inh | PKA-R2B activ | Tn7 DDE FP | PKA-R1A act | Neddyl block | DDE Tn7 confirm | DDE Tn7 FP ctr
CCOC(=O)C1=Nc2cccc3c(O)ccc1c23 | – | · | 46 | · | · | 21 | –
O=C(N/C(C(=O)N1CCOCC1)=C(\Sc1ncccn1)c1ccccc1)c1ccccc1 | – | – | 15 | – | – | – | –
COc1ccc(C(=O)NC(=S)NNC(=O)c2cnccn2)cc1 | – | – | – | – | – | · | ·
C[C@H]1CN=C(N(C)C)N1CCCCc1ccccc1 | – | – | 16 | – | – | – | –
COc1cccc(CNC(=O)[C@H]2CCCN2C(=O)[C@H]2CCCN2C(=O)c2ccc(F)c(C(F)(F)F)c2)c1 | – | · | – | · | · | · | ·
COc1ccc(S(=O)(=O)N2CCC(C(=O)N3CCCC3)CC2)cc1Cl | – | – | 15 | – | – | – | –
O=C(C1CCN(S(=O)(=O)c2cccc([N+](=O)[O-])c2)CC1)N1CCOCC1 | – | – | 14 | – | – | – | –
CCOc1ccc(OCCNC(=O)c2cc(C3CC3)nc3c2cnn3C(C)C)cc1 | – | – | – | – | – | · | ·
Cc1cccc(NC(=O)CSc2nnc(-c3cccnc3)n2Cc2ccco2)c1C | – | · | – | · | · | · | ·
Cn1c(NC(=O)c2cc(-c3ccc4c(c3)OCO4)nc3ccccc23)cc(=O)n(C)c1=O | – | – | – | – | – | · | ·
COCCCNC(=S)NNC(=O)c1ccccn1 | – | – | 16 | – | – | – | –
Cc1cccc(NC(=O)c2cc(Cl)ccc2[N+](=O)[O-])c1 | – | – | 14.0 | – | – | – | –
Cn1c(CC(=O)Nc2ccccc2Cl)nnc1SCC(=O)Nc1nncs1 | – | – | 14 | – | – | – | –
CC1(c2ccc(Cl)cc2)NC(=O)N(CC(=O)N2CCc3ccccc3C2)C1=O (stereo unspecified) | – | – | 15 | – | – | – | –
Nc1c(C(O)(C(F)(F)F)C(F)(F)F)cc(C(O)(C(F)(F)F)C(F)(F)F)c2ccccc12 | · | – | · | – | 40 | · | ·
CCOC(=O)[C@H]1[C@H]2COc3ccc(C)cc3[C@@H]2N2C(=O)CN(Cc3ccc(Cl)cc3)C(=O)[C@@]12C | – | – | – | – | – | · | ·
COc1ccc(CCNC(=O)c2cc(C3CC3)nc3c2cnn3C(C)C)cc1OC | – | – | – | – | – | · | ·
Cc1cc(C(=O)NNc2c(Cl)cccc2Cl)no1 | – | – | 14.2 | – | – | – | –
Cn1c(=O)c2[nH]c(-c3ccccc3)c(O)c2n(C)c1=O | – | – | 17.1 | – | – | – | –
COc1ccc(Cn2nnnc2C(c2ccc3ncccc3c2)N2CCN(C3CCCCC3)CC2)cc1 (stereo unspecified) | – | – | 14.3 | – | – | – | –
COC(=O)c1cc2c(c3c4cc(F)ccc4n(S(=O)(=O)c4cccc(C)c4)c13)C(=O)N(Cc1ccccc1OC)C2 | – | · | – | · | · | · | ·
COc1ccccc1C(=O)NC1CCCCN(Cc2cccc(C(F)(F)F)c2)C1=O (stereo unspecified) | – | · | – | · | · | · | ·
CC(C)C[C@H]1CN=C(N(C)C)N1CCCCc1ccccc1 | – | – | – | – | – | · | ·
CCOCCCNC(=S)N1CCC(C(=O)c2ccc(C)cc2)CC1 | – | – | 14 | – | – | – | –
Cc1ccc(C2C(C(=O)c3cccs3)=C(O)C(=O)N2c2nnc(C)s2)cc1 (stereo unspecified) | – | – | 31.6 | – | – | – | –
SMILES | DDE Tn6 FP inh | PKA-R2B activ | Tn7 DDE FP | PKA-R1A act | Neddyl block | DDE Tn7 confirm | DDE Tn7 FP ctr
COc1ccc(-c2c3c(cc(C)[n+]2[O-])oc2ccc(OC)cc23)cc1 | – | – | – | – | – | · | ·
N#Cc1c2c(c(NCCCN3CCOCC3)n3c1nc1ccccc13)CCC2 | – | – | – | – | · | · | ·
COC(=O)c1cc2c(c3c4cc(F)ccc4n(S(=O)(=O)c4ccccc4)c13)C(=O)N(Cc1ccccc1)C2 | – | · | – | · | · | · | ·
COc1cc2ncnc(NCc3ccc(C)cc3)c2cc1OC | – | – | 14 | – | – | – | –
Cn1c(CN2CCCCC2)nc2cc(NC(=O)c3ccc(F)cc3)ccc21 | – | – | 15.4 | – | – | – | –
CN1CCC(NC(=O)CCc2ccccc2)CC1 | – | – | 14 | – | – | – | –
CCCCCC[C@@H](CC)CN(C(=O)Oc1ccccc1)c1ccccc1 | – | · | 15.0 | · | · | – | –
Cc1cc(C(=O)CN2C(=O)C(=O)N(Cc3ccccc3)C2=O)c(C)n1CC1COc2ccccc2O1 (stereo unspecified) | – | – | – | – | – | · | ·
Cc1ccc(C(=O)N/C(=C\c2ccc(-c3cccc([N+](=O)[O-])c3)o2)C(=O)NCCCN(C)C)cc1 | – | – | – | – | – | · | ·
O=C(CCl)NC(Cc1ccccc1)c1ccccc1 (stereo unspecified) | – | – | 14.7 | – | – | – | –
COCCn1c(COc2cccc(OC)c2)nnc1SCC(=O)NC1CCCCC1 | – | – | 19 | – | – | – | –
COc1ccccc1-c1sc2ccccc2c1-c1ccc(O)cc1 | – | – | – | – | – | · | ·
CCC(C)(C)NC(=O)C(c1ccccn1)N(C(=O)c1csnn1)C1CCCCC1 (stereo unspecified) | – | – | 14 | – | – | – | –
CCCCOc1ccc(C(=O)NC2CCCCN(C)C2=O)cc1 (stereo unspecified) | – | · | – | · | · | · | ·
COc1ccc([C@H]2N[C@]3(CCCN(Cc4ccc(C(F)(F)F)cc4)C3=O)[C@H]3C(=O)N(Cc4ccccc4)C(=O)[C@@H]23)cc1 | – | – | 17 | – | – | – | –
CC(=O)Nc1ccc(NC(=O)c2c([N+](=O)[O-])cnn2C)cc1 | – | – | 15 | – | – | – | –
c1coc(-c2nc3c4ccccc4ccn3c2Cc2ccsc2)c1 | – | · | – | · | · | · | ·
CC1(c2ccccc2)NC(=O)N(CC(=O)Nc2ccc(N3CCOCC3)cc2N2CCOCC2)C1=O (stereo unspecified) | – | – | 14 | – | – | – | –
CC(C)c1[nH]nc2c1C(c1ccc3c(c1)OCO3)NC2=O (stereo unspecified) | – | · | – | · | · | · | ·
COc1cccc(N2CCN(CC(=O)NCc3c(F)cccc3F)CC2)c1 | – | · | – | · | · | · | ·
OCCCNc1ncnc2c1[nH]c1ccccc12 | – | – | – | – | – | · | ·
CCn1c(CSc2nccn2C)nc2cc(C(=O)O)ccc21 | · | – | · | – | – | · | ·
Cc1ccc(CN2CCCC2(C)C(=O)NC(C)C)cc1 (stereo unspecified) | – | · | 13.9 | · | – | – | –
CC(C)CN1C(=O)[C@@]2(CC(=O)N(C)C2c2ccccc2)c2cc(-n3cc(C(C)(C)O)nn3)ccc21 (stereo partly specified) | – | · | – | · | · | · | ·
